Reference: ChEMBL document CHEMBL1142063, “Synthesis of omeprazole analogues and evaluation of these as potential inhibitors of the multidrug efflux pump NorA of Staphylococcus aureus” (2007)

Tested on: Staphylococcus aureus
Assay: Increase in 5 ug moxifloxacin antibacterial activity against Staphylococcus aureus SA1199B mutant overexpressing NorA at 128 ug/ml by disk diffusion method
Assay type: functional
Procedure, shortened: (§1)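 Agar diffusion on Mueller-Hinton agar (adjusted to 20 μg/ml Ca²⁺ and 10 μg/ml Mg²⁺), used plain or with the efflux inhibitor incorporated at the stated concentration. Disks were 5 μg for the fluoroquinolones and 30 μg for chloramphenicol. Plates were incubated overnight at 37°C, and inhibition zone diameters were measured. Values are means of at least three independent experiments.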

Row | SMILES | inhibition zone (IZ) [mm]
1 | Cn1c([S+]([O-])Cc2nc3ccccc3n3cccc23)nc2ccccc21 (stereo not drawn) | 27
2 | COc1ccc2[nH]c([S+]([O-])Cc3nc4ccccc4n4cccc34)nc2c1 (stereo not drawn) | 28
3 | COc1ccc2c(c1)nc(C[S+]([O-])c1nc3ccccc3[nH]1)c1cccn12 (stereo not drawn) | 28

Tested on: Staphylococcus aureus
Assay: Increase in 30 ug chloramphenicol antibacterial activity against Staphylococcus aureus SA1199B mutant overexpressing NorA at 128 ug/ml by disk diffusion method
Assay type: functional
Procedure, shortened: as §1

Row | SMILES | inhibition zone (IZ) [mm]
4 | Cn1c([S+]([O-])Cc2nc3ccccc3n3cccc23)nc2ccccc21 (stereo not drawn) | 25
5 | COc1ccc2[nH]c([S+]([O-])Cc3nc4ccccc4n4cccc34)nc2c1 (stereo not drawn) | 26
6 | COc1ccc2c(c1)nc(C[S+]([O-])c1nc3ccccc3[nH]1)c1cccn12 (stereo not drawn) | 26

Tested on: Staphylococcus aureus
Assay: Increase in 5 ug ciprofloxacin antibacterial activity against Staphylococcus aureus SA1199B mutant overexpressing NorA at 128 ug/ml by disk diffusion method
Assay type: functional
Procedure, shortened: as §1

Row | SMILES | inhibition zone (IZ) [mm]
7 | Cn1c([S+]([O-])Cc2nc3ccccc3n3cccc23)nc2ccccc21 (stereo not drawn) | 15
8 | COc1ccc2[nH]c([S+]([O-])Cc3nc4ccccc4n4cccc34)nc2c1 (stereo not drawn) | 24
9 | COc1ccc2c(c1)nc(C[S+]([O-])c1nc3ccccc3[nH]1)c1cccn12 (stereo not drawn) | 22

Tested on: Staphylococcus aureus
Assay: Increase in 16 ug/ml Norfloxacin accumulation in wild type Staphylococcus aureus SA1199 at 128 ug/ml after 20 mins
Assay type: functional
Procedure, shortened: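 Mid-exponential SA-1199 cells were washed and resuspended in 50 mM sodium phosphate, pH 7.0. They were exposed at time zero to norfloxacin at one-quarter MIC, alone or with EPI at 128 μg/ml. At 5–20 min, cells were spun through silicone-paraffin oil into orthophosphoric acid. Lysate norfloxacin was measured by C18 HPLC with fluorescence detection (ex 240, em 280 nm) and normalized to BCA protein (ng/mg). Triplicate experiments, mean reported.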

Row | SMILES | Activity [%]
10 | COc1ccc2[nH]c([S+]([O-])Cc3nc4ccccc4n4cccc34)nc2c1 (stereo not drawn) | 10
11 | COc1ccc2c(c1)nc(C[S+]([O-])c1nc3ccccc3[nH]1)c1cccn12 (stereo not drawn) | 10

Tested on: Staphylococcus aureus
Assay: Increase in 5 ug sparfloxacin antibacterial activity against Staphylococcus aureus SA1199B mutant overexpressing NorA at 128 ug/ml by disk diffusion method
Assay type: functional
Procedure, shortened: as §1

Row | SMILES | inhibition zone (IZ) [mm]
12 | Cn1c([S+]([O-])Cc2nc3ccccc3n3cccc23)nc2ccccc21 (stereo not drawn) | 27
13 | COc1ccc2[nH]c([S+]([O-])Cc3nc4ccccc4n4cccc34)nc2c1 (stereo not drawn) | 27
14 | COc1ccc2c(c1)nc(C[S+]([O-])c1nc3ccccc3[nH]1)c1cccn12 (stereo not drawn) | 28

Tested on: Staphylococcus aureus
Assay: Increase in 16 ug/ml Norfloxacin accumulation in Staphylococcus aureus SA1199B mutant overexpressing NorA measured per milligram of cell protein at 128 ug/ml after 20 mins
Assay type: functional, organism-based
Procedure, shortened: (§2)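 SA-1199B was grown to mid-exponential phase in MH broth (4–5 h, 37°C, shaken), then washed and resuspended in 50 mM sodium phosphate, pH 7.0. Cells got norfloxacin at one-quarter MIC, alone or with inhibitor at 128 μg/ml. At 5–20 min, cells were spun through silicone-paraffin oil into orthophosphoric acid. Norfloxacin was measured by HPLC fluorescence (ex 240/[…]) as ng/mg BCA protein. Means of triplicate experiments.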

Row | SMILES | Drug uptake [ng/mg]
15 | COc1ccc2[nH]c([S+]([O-])Cc3nc4ccccc4n4cccc34)nc2c1 (stereo not drawn) | 400
16 | COc1ccc2c(c1)nc(C[S+]([O-])c1nc3ccccc3[nH]1)c1cccn12 (stereo not drawn) | 400

Tested on: Staphylococcus aureus
Assay: Increase in 16 ug/ml Norfloxacin accumulation in Staphylococcus aureus SA1199B mutant overexpressing NorA measured per mg of cell protein at 128 ug/ml after 5 mins
Assay type: functional, organism-based
Procedure, shortened: as §2

Row | SMILES | Drug uptake [ng/mg]
17 | COc1ccc2[nH]c([S+]([O-])Cc3nc4ccccc4n4cccc34)nc2c1 (stereo not drawn) | 270
18 | COc1ccc2c(c1)nc(C[S+]([O-])c1nc3ccccc3[nH]1)c1cccn12 (stereo not drawn) | 270

Tested on: Staphylococcus aureus
Assay: Increase in 5 ug levofloxacin antibacterial activity against Staphylococcus aureus SA1199B mutant overexpressing NorA at 128 ug/ml by disk diffusion method
Assay type: functional
Procedure, shortened: as §1

Row | SMILES | inhibition zone (IZ) [mm]
19 | Cn1c([S+]([O-])Cc2nc3ccccc3n3cccc23)nc2ccccc21 (stereo not drawn) | 23
20 | COc1ccc2[nH]c([S+]([O-])Cc3nc4ccccc4n4cccc34)nc2c1 (stereo not drawn) | 24
21 | COc1ccc2c(c1)nc(C[S+]([O-])c1nc3ccccc3[nH]1)c1cccn12 (stereo not drawn) | 24

Tested on: Staphylococcus aureus
Assay: Increase in 5 ug Norfloxacin antibacterial activity against Staphylococcus aureus SA1199B mutant overexpressing NorA at 128 ug/ml by disk diffusion method
Assay type: functional
Procedure, shortened: as §1

Row | SMILES | inhibition zone (IZ) [mm]
22 | Cn1c([S+]([O-])Cc2nc3ccccc3n3cccc23)nc2ccccc21 (stereo not drawn) | 6
23 | COc1ccc2[nH]c([S+]([O-])Cc3nc4ccccc4n4cccc34)nc2c1 (stereo not drawn) | 15
24 | COc1ccc2c(c1)nc(C[S+]([O-])c1nc3ccccc3[nH]1)c1cccn12 (stereo not drawn) | 13

Tested on: Staphylococcus aureus
Assay: Increase in 2 ug/ml Norfloxacin antibacterial activity against wild type Staphylococcus aureus SA1199 at 128 ug/ml by checker board method
Assay type: functional

Row | SMILES | MIC [µg/mL]
25 | Cn1c([S+]([O-])Cc2nc3ccccc3n3cccc23)nc2ccccc21 (stereo not drawn) | 2
26 | COc1ccc2[nH]c([S+]([O-])Cc3nc4ccccc4n4cccc34)nc2c1 (stereo not drawn) | 1
27 | COc1ccc2c(c1)nc(C[S+]([O-])c1nc3ccccc3[nH]1)c1cccn12 (stereo not drawn) | 1

Tested on: Staphylococcus aureus
Assay: Antibacterial activity against Staphylococcus aureus
Assay type: functional
Procedure, shortened: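 Tube broth dilution MIC against SA-1199 and NorA-overproducing SA-1199B in Mueller-Hinton broth with 20 μg/ml Ca²⁺ and 10 μg/ml Mg²⁺. Inoculum was a 4–5 h 37°C culture diluted 1/10 (≈10⁶ CFU/ml). Compound range was 512 to 1 μg/ml, dissolved in DMSO (final ≤4%).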

Row | SMILES | MIC [µg/mL]
28 | Cn1c([S+]([O-])Cc2nc3ccccc3n3cccc23)nc2ccccc21 (stereo not drawn) | > 512
29 | COc1ccc2[nH]c([S+]([O-])Cc3nc4ccccc4n4cccc34)nc2c1 (stereo not drawn) | > 512
30 | COc1ccc2c(c1)nc(C[S+]([O-])c1nc3ccccc3[nH]1)c1cccn12 (stereo not drawn) | > 512

Tested on: Staphylococcus aureus
Assay: Increase in 16 ug/ml Norfloxacin accumulation in Staphylococcus aureus SA1199B mutant overexpressing NorA at 128 ug/ml after 20 mins
Assay type: functional
Procedure, shortened: as §2

Row | SMILES | Activity [%]
31 | COc1ccc2[nH]c([S+]([O-])Cc3nc4ccccc4n4cccc34)nc2c1 (stereo not drawn) | 40
32 | COc1ccc2c(c1)nc(C[S+]([O-])c1nc3ccccc3[nH]1)c1cccn12 (stereo not drawn) | 40

Tested on: Staphylococcus aureus
Assay: Increase in 64 ug/ml Norfloxacin antibacterial activity against Staphylococcus aureus SA1199B mutant overexpressing NorA at 128 ug/ml by checker board method
Assay type: functional

Row | SMILES | MIC [µg/mL]
33 | Cn1c([S+]([O-])Cc2nc3ccccc3n3cccc23)nc2ccccc21 (stereo not drawn) | 32
34 | COc1ccc2[nH]c([S+]([O-])Cc3nc4ccccc4n4cccc34)nc2c1 (stereo not drawn) | 8
35 | COc1ccc2c(c1)nc(C[S+]([O-])c1nc3ccccc3[nH]1)c1cccn12 (stereo not drawn) | 8

Tested on: Staphylococcus aureus
Assay: Increase in 5 ug ofloxacin antibacterial activity against Staphylococcus aureus SA1199B mutant overexpressing NorA at 128 ug/ml by disk diffusion method
Assay type: functional
Procedure, shortened: as §1

Row | SMILES | inhibition zone (IZ) [mm]
36 | Cn1c([S+]([O-])Cc2nc3ccccc3n3cccc23)nc2ccccc21 (stereo not drawn) | 20
37 | COc1ccc2[nH]c([S+]([O-])Cc3nc4ccccc4n4cccc34)nc2c1 (stereo not drawn) | 25
38 | COc1ccc2c(c1)nc(C[S+]([O-])c1nc3ccccc3[nH]1)c1cccn12 (stereo not drawn) | 25
